Experimental data as given in ChEMBL document CHEMBL1821603, “Bivalent bendamustine and melphalan derivatives as anticancer agents” (Eur J Med Chem, 2011).
Calls of active or inactive are those of the source. No cut-off for these calls is given here.

Experiments:
MCF7 [1] = assay: Cytostatic effect against human MCF7 cells at 10 uM after 72 hrs by crystal violet staining relative to uncreate control; format: functional
Method in brief: (§1)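 MCF-7 or MDA-MB-231 cells (ATCC) in DMEM high glucose with 5% FCS, seeded at 7500 cells/mL and grown 3 days at 37 °C, 5% CO2. Compound was added from a DMF or methanol stock and incubated 72 h. Cells were glutardialdehyde-fixed and stained with crystal violet, and the dye was extracted with 70% ethanol for OD 578 nm. T/Ccorr = (T−C0)/(C−C0)×100, where C0 is the OD before treatment. Run 3 times.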

MDA-MB-231 = assay: Antiproliferative activity against human MDA-MB-231 cells after 72 hrs by crystal violet staining; format: functional, cell-based; method in brief: as §1
MCF7 [2] = assay: Cytotoxicity against human MCF7 cells at 1 uM after 72 hrs by crystal violet staining; format: functional, cell-based
Method in brief: (§2)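 MCF-7 cells in DMEM high glucose with 5% FCS were seeded at 7500 cells/mL and grown 3 days at 37 °C, 5% CO2. Then exposed 72 h to compound added from a DMF or methanol stock. Biomass was read by crystal violet staining of glutardialdehyde-fixed cells, with 70% ethanol extraction and OD at 578 nm, against untreated control and pre-treatment OD. Three runs per substance.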

MCF7 [3] = assay: Cytotoxicity against human MCF7 cells at 5 uM after 72 hrs by crystal violet staining; format: functional, cell-based; method in brief: as §2
MCF7 [4] = assay: Cytotoxicity against human MCF7 cells at 10 uM after 72 hrs by crystal violet staining; format: functional, cell-based; method in brief: as §2
[5] = Half life in PBS buffer at pH 7.4; format: physicochemical
MCF7 [6] = assay: Cytostatic effect against human MCF7 cells at 5 uM after 72 hrs by crystal violet staining relative to uncreate control; format: functional, cell-based; method in brief: as §1

N[C@@H](Cc1ccc(N(CCCl)CCCl)cc1)C(=O)O [MELPHALAN]
T/C (MCF7 [1]): 20%
Activity (MDA-MB-231): Active

Cn1c(CCCC(=O)O)nc2cc(N(CCCl)CCCl)ccc21
Activity (MCF7 [2]): inactive
Activity (MDA-MB-231): Active
Activity (MCF7 [3]): inactive
Activity (MCF7 [4]): inactive

Cn1c(CCCC(=O)OCCN2C(=O)C=CC2=O)nc2cc(N(CCCl)CCCl)ccc21
half-life [5]: 600 min
Activity (MDA-MB-231): Active
Activity (MCF7 [6]): Active

CC(C)(C)OC(=O)N[C@@H](Cc1ccc(N(CCCl)CCCl)cc1)C(=O)OCCN1C(=O)C=CC1=O
Activity (MDA-MB-231): Active
